Test results as given in ChEMBL document CHEMBL1153132, “Novel sulfamoyl benzamides as selective CB(2) agonists with improved in vitro metabolic stability” (Bioorg Med Chem Lett, 2010).
Active and inactive are the calls of the source.

Columns and labels:
Cannabinoid receptor 2 [1] = target: T1, Cannabinoid receptor 2 (Rattus norvegicus, UniProt Q9QZN9); test: Agonist activity at rat brain CB2 receptor by GTPgammaS binding assay; format: functional
T1 sequence (Q9QZN9 whole entry): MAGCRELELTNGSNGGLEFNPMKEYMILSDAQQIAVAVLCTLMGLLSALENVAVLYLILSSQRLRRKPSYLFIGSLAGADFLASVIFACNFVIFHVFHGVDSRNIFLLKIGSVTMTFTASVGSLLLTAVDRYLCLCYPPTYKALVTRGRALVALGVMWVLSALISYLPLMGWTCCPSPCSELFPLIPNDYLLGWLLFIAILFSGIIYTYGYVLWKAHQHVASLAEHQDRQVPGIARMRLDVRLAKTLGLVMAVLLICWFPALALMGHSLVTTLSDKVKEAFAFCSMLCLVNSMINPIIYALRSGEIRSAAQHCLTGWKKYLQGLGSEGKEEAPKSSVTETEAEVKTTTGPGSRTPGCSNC

Homo sapiens = species on record: Homo sapiens; test: Selectivity, ratio of Ki for human CB1 to Ki for human CB2
Summary of the method: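 Ki at each receptor came from displacement of [³H]CP-55940 binding in membranes containing cloned human CB₁ or CB₂ receptor. Ki values are geometric means of at least three separate determinations. Selectivity is Ki CB₁ divided by Ki CB₂.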

Liver microsomes [2] = test: Metabolic stability in rat liver microsomes; format: ADME, Microsome
Summary of the method: (§1)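 Parent compound incubated with rat (RLM) or human (HLM) liver microsomes for 30 min; result given as % parent remaining.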

Liver microsomes [3] = test: Metabolic stability in human liver microsomes; format: ADME, Microsome; summary of the method: as §1
Cannabinoid receptor 2 [4] = target: T2, Cannabinoid receptor 2 (Homo sapiens, UniProt P34972); test: Displacement of [3H]CP-55940 from human CB2 receptor
Summary of the method: (§2)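 Membranes with cloned human CB1 or CB2 receptors; test ligand displaces [3H]CP-55940; Ki values are geometric means of at least three separate determinations.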
Target sequence in this assay (P34972 whole entry): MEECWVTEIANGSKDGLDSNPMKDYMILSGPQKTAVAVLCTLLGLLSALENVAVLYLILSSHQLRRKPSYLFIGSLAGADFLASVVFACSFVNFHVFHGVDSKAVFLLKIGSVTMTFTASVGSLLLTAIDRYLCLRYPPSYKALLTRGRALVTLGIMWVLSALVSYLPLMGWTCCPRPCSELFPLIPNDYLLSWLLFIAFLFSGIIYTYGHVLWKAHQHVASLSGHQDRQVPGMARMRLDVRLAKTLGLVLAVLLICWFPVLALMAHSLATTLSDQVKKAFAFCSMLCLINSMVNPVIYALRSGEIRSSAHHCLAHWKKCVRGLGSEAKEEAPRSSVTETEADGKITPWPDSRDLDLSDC

Cannabinoid receptor 1 = Cannabinoid receptor 1 (Homo sapiens, UniProt P21554); test: Displacement of [3H]CP-55940 from human CB1 receptor; summary of the method: as §2
[5] = AUC (0 to infinity) in Sprague-Dawley rat at 1 mg/kg, iv; format: ADME, organism-based; set-up: time infinity, dose 1 mg/kg, route intravenous; details: plasma
[6] = Clearance in Sprague-Dawley rat at 1 mg/kg, iv; format: ADME, organism-based; set-up: dose 1 mg/kg, route intravenous; details: in vivo
[7] = Cmax in Sprague-Dawley rat at 100 mg/kg, po; format: ADME, organism-based; set-up: dose 100 mg/kg, route oral; details: in vivo
Summary of the method: (§3)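 Male Sprague-Dawley rats dosed 100 mg/kg po. Cmax and oral F are mean ± SD of three animals; F is referenced to a 1.0 mg/kg iv dose; Tmax is given as median and range.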

[8] = Tmax in Sprague-Dawley rat at 100 mg/kg, po; format: ADME, organism-based; set-up: dose 100 mg/kg, route oral; details: in vivo; summary of the method: as §3
[9] = Half life in Sprague-Dawley rat at 1 mg/kg, iv; format: ADME, organism-based; set-up: dose 1 mg/kg, route intravenous; details: in vivo
[10] = Volume of distribution at steady state in Sprague-Dawley rat at 1 mg/kg, iv; format: ADME, organism-based; set-up: dose 1 mg/kg, route intravenous; details: in vivo, read-out: Vdss
[11] = AUC (0 to infinity) in Sprague-Dawley rat at 100 mg/kg, po; format: ADME, organism-based; set-up: time infinity, dose 100 mg/kg, route oral; details: plasma
Rattus norvegicus = test: Antiallodynic effect against rat hind paw insition model assessed as paw withdrawal at 30 mg/kg, ip; format: functional, organism-based; set-up: dose 30 mg/kg
Summary of the method: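 Rat hindpaw incision surgery model with vehicle and morphine treatment groups. Mechanical paw withdrawal threshold of the left hindpaw was followed over time. Data are mean ± SEM; one-way ANOVA with post-hoc protected t-test versus the vehicle-treated surgery group.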

[12] = Oral bioavailability in Sprague-Dawley rat at 100 mg/kg; format: ADME, organism-based; details: in vivo; summary of the method: as §3
Cannabinoid receptor 2 [13] = target: T2, Cannabinoid receptor 2; test: Inhibition of [3H]CP-55940 binding to human CB2 receptor at 10 uM
Target sequence in this assay (P34972 whole entry, looked up): as the sequence (P34972 whole entry) above

Chain of Cannabinoid receptor 1 (P21554 whole entry): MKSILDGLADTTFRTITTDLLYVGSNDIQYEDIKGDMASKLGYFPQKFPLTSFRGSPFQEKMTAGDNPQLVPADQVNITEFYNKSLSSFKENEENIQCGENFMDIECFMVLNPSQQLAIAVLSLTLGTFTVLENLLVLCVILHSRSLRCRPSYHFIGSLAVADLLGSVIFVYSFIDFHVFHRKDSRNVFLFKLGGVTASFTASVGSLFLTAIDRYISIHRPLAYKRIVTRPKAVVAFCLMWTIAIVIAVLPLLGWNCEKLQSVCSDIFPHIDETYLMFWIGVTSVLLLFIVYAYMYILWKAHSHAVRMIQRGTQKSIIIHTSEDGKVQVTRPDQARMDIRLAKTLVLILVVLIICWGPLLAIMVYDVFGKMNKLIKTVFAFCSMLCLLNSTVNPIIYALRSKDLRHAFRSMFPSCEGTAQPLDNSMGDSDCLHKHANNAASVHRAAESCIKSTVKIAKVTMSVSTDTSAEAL

Structure (SMILES)	EC50 (Cannabinoid receptor 2 [1])	Ratio Ki (Homo sapiens)	Stability (Liver microsomes [2])	Stability (Liver microsomes [3])	Ki (Cannabinoid receptor 2 [4])	Ki (Cannabinoid receptor 1)	also measured
Cc1ccc(NC(=O)C2C(C)(C)C2(C)C)cc1S(=O)(=O)N1CCOCC1	11 nM	150	2%	1%			
CCC(C)(C)C(=O)Nc1ccc(C)c(S(=O)(=O)N2CCOCC2)c1					290 nM		
CCC(C)(C)C(=O)Nc1cc(C)c(C)c(S(=O)(=O)NCC2CC2)c1	135 nM	57			66 nM	3800 nM	
CCC(C)(C)C(=O)Nc1cc(S(=O)(=O)N2CCOCC2)c(C)c(C)c1C					410 nM		
Cc1cc(NC(=O)C(C)(C(F)(F)F)C(F)(F)F)cc(S(=O)(=O)N2CCOCC2)c1C	11 nM	120	22%	11%	6.6 nM	780 nM	
CCCC(C)(C)C(=O)Nc1cc(C)c(C)c(S(=O)(=O)N2CCOCC2)c1	21 nM	86	9%	1%	9.7 nM	830 nM	
Cc1cc(NC(=O)C2C(C)(C)C2(C)C)cc(S(=O)(=O)N2CCOCC2)c1C	66 nM	69	31%	17%	16 nM	1100 nM	
CCC(C)(C)C(=O)Nc1cc(C)c(C)c(S(=O)(=O)N2CCOCC2)c1	38 nM	150	28%	17%	17 nM	2500 nM	AUC(0-inf) [5]: 237 ng·h/mL; clearance [6]: 70 mL/min/kg; Cmax [7]: 1220 ng/mL; Tmax [8]: 6 h; half-life [9]: 0.7 h; Vd [10]: 2.5 L/kg; AUC(0-inf) [11]: 4800 ng·h/mL; Activity (Rattus norvegicus): Active; bioavailability [12]: 22%
CCCCC(C)(C)C(=O)Nc1cc(C)c(C)c(S(=O)(=O)N2CCOCC2)c1	82 nM	130	0%	0%	1.1 nM	140 nM	
CCC(C)(C)C(=O)Nc1cc(C)c(C)c(S(=O)(=O)N2CCS(=O)(=O)CC2)c1	20 nM		10%	1%	8.4 nM		inhibition (Cannabinoid receptor 2 [13]): 18%
CCC(C)(C)C(=O)Nc1cc(C)c(C)c(S(=O)(=O)N2CCCCC2)c1	13 nM	240	0%	0%	2.7 nM	650 nM	
Cc1cc(NC(=O)C(C)(C)O)cc(S(=O)(=O)N2CCOCC2)c1C					2080 nM		
Cc1cc(NC(=O)C(C)(C)C)cc(S(=O)(=O)N2CCOCC2)c1C	90 nM	78	37%	52%	40 nM	3100 nM	
CCC(C)(C)C(=O)Nc1cc(C)c(C)c(S(=O)(=O)N2CCC[C@@H]2CO)c1	98 nM				43 nM		inhibition (Cannabinoid receptor 2 [13]): 8.3%
CCC(C)(C)C(=O)Nc1cc(C)c(C)c(S(=O)(=O)NC2CCCC2)c1	98 nM	36			94 nM	3400 nM	
CCC(C)(C)C(=O)Nc1cc(C)c(C)c(S(=O)(=O)N2CCCCCC2)c1	22 nM	200	0%	0%	9 nM	1800 nM	
CCC(C)(C)C(=O)Nc1cc(S(=O)(=O)N2CCOCC2)cc(C)c1C							inhibition (Cannabinoid receptor 2 [13]): 15%
CCC(C)(C)C(=O)Nc1cc2c(c(S(=O)(=O)N3CCOCC3)c1)CCCC2	1400 nM	100	2%	1%	14 nM	1400 nM	
CCC(C)(C)C(=O)Nc1cc2c(c(S(=O)(=O)N3CCOCC3)c1)CCC2	1700 nM	140	9%	10%	12 nM	1700 nM	
CCC(C)(C)C(=O)Nc1cc(C)c(C)c(S(=O)(=O)N2CC[C@H](O)C2)c1	73 nM				90 nM		inhibition (Cannabinoid receptor 2 [13]): 6.3%
CCC(C)(C)C(=O)Nc1cc(S(=O)(=O)N2CCOCC2)c(C)cc1C					760 nM		
COCCC(C)(C)C(=O)Nc1cc(C)c(C)c(S(=O)(=O)N2CCOCC2)c1					110 nM		
CCC(C)(C)C(=O)Nc1cc(C)c(C)c(S(=O)(=O)N2CCSC2)c1	12 nM	300	0%	0%	6.9 nM	2100 nM	
Cc1cc(NC(=O)C(C)(C)c2ccccc2)cc(S(=O)(=O)N2CCOCC2)c1C					120 nM		
